≈ marks a conversion by molar mass, not a printed value.
What was measured:
HL-60 = experiment: Cytotoxicity against human HL60 cells after 72 hrs by WST8 assay; type: functional, cell-based; conditions: HL-60, 72 h
Outline: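 HL-60 cells were kept in RPMI-1640 with 10% FBS at 37 °C under 5% CO2. Cells were seeded at 5 × 10^3 per well and preincubated 2 h, then exposed to compound in medium for 72 h. WST-8 was added for a further 3 h, and formazan absorbance was read at 450 nm to give IC50.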

Bacillus subtilis = experiment: Antibacterial activity against Bacillus subtilis NBRC 3134 after overnight incubation by microdilution method; type: functional
Outline: (§1)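 Broth microdilution MIC. Strains were first grown on YP agar (1% polypeptone, 0.2% yeast extract, 0.1% MgSO4·7H2O, 6% agar) for 12 h, B. subtilis at 37 °C and K. pneumoniae at 27 °C. Samples came from a 10 mg/mL DMSO stock, serially diluted in 96-well plates of strain in YP medium, then incubated overnight at 37 °C. Ampicillin served as reference.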

Klebsiella pneumoniae = experiment: Antibacterial activity against Klebsiella pneumoniae NBRC 3512 after overnight incubation by microdilution method; type: functional; outline: as §1

SMILES	IC50 (HL-60) [µM]	MIC (Bacillus subtilis) [µM]	MIC (Klebsiella pneumoniae) [µM]
COc1cc2ccc3cc(O)ccc3c2c(OC)c1O	34.2	185 (≈ 50.1 µg/mL)	
COc1ccc2c(ccc3cc(OC)c(O)c(OC)c32)c1	19.3	52.8 (≈ 15 µg/mL)	
COc1ccc2c(c1)CCc1cc(OC)c(O)c(OC)c1-2	31.8		
COc1cc2ccc3c(OC)c(O)ccc3c2c(OC)c1O	103	250 (≈ 75.1 µg/mL)	
CC1(C)S[C@@H]2[C@H](NC(=O)[C@H](N)c3ccccc3)C(=O)N2[C@H]1C(=O)O [AMPICILLIN]		0.36 (≈ 0.126 µg/mL)	107 (≈ 37.5 µg/mL)
COc1cc2ccc3cccc(O)c3c2c(OC)c1O [BULBOPHYLLANTHRIN]	52.4	185 (≈ 50.1 µg/mL)	185 (≈ 50.1 µg/mL)
COC1=CC(=O)C2=C(CCc3cccc(O)c32)C1=O [EPHEMERANTHOQUINONE B]	2.8	4.88 (≈ 1.25 µg/mL)	
COc1c(O)cc2c(c1OC)-c1ccc(O)cc1CC2 [ERIANTHRIDIN]	44.6		
COc1cc2c(c(OC)c1O)-c1c(O)cccc1CC2 [MARYLAURENCINOLS A]	96.8		
COc1c(O)c2c(c(OC)c1O)-c1c(O)cccc1CC2 [MARYLAURENCINOLS B]	174	65.1 (≈ 18.8 µg/mL)	
COc1cc2c(c(O[C@@H]3O[C@H](CO)[C@@H](O)[C@H](O)[C@H]3O)c1O)-c1c(O)cccc1CC2 [MARYLAURENCINOSIDE A]	52.4		
CO[C@@]12[C@H](COC(N)=O)C3=C(C(=O)C(C)=C(N)C3=O)N1C[C@@H]1N[C@@H]12 [MITOMYCIN]	0.1		
